Screening results (PubChem)
SENP7 inh: SENP7 protease inhibition | Q9BQF6 | recombinant SENP7, Z-RLRGG-aminoluciferin luminescence, 40 min | inhibition, % at 5 µM | 1.5% of 330,000 active;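 active = inhibition above about 50% at the single test dose, limit read from the data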
Target sequence (Q9BQF6 706-1050 limits assumed): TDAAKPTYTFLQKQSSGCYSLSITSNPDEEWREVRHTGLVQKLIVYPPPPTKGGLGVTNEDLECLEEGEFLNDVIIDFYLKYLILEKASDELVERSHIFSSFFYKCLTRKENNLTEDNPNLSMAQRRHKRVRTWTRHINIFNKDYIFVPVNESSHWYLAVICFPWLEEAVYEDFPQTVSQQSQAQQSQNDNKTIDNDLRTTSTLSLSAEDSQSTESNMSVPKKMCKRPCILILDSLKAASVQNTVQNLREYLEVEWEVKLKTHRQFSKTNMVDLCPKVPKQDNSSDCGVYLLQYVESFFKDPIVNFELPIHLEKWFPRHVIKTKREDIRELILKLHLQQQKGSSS
SENP8 block-1: SENP8 (human) protease inhibition; recombinant SENP8, Nedd8 substrate fluorescence; inhibition, % at 20 µM; 0.64% of 360,000 active; in the data active = inhibition mostly above about 40%, no sharp cut-off; inactive = mostly below about 27%
SENP6 inh: SENP6 protease inhibition | Q9GZR1 | Recombinant SENP6 catalytic domain, aminoluciferin luminescence | inhibition, % at 10 µM | 1.8% of 330,000 active;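 active = inhibition above about 50% at the single tested dose, limit read from the data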
SENP1 FRET inh: inhibitors of human SENP1 SUMO protease catalytic domain; recombinant SENP1 catalytic domain, CyPet-SUMO1-YPet FRET cleavage; inhibition, % at 10 µM; 0.21% of 360,000 active;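 active = inhibition at least 30% at 10 µM, raw YFP signal under a set limit, fluorescence ratio 0.5 to 1.5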
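Assay system – human recombinant His6-tagged SENP1 catalytic domain enzyme · Input – SENP1 enzyme, 20 pM final · Buffer or medium – Tris pH 8 buffer plus EDTA, NaCl, BME, BSA, NP40, catalase · Schedule – 50 min reaction at room temperature · Technique – FRET read of cyan and yellow fluorescence · Control set – no-enzyme wells low, DMSO-plus-enzyme wells high control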
SENP8 block-2: SENP8 protease inhibition | inhibition, % at 10 µM | purified SENP8, Z-RLRGG-aminoluciferin cleavage, luminescence | Q96LD8 | AID 2540 | 1.2% of 330,000 active; in the data active = inhibition above about 50%
SENP8 conf: human SENP8 inhibition, confirmed; shares compounds with SENP7 inh; Recombinant SENP8, Z-RLRGG-aminoluciferin luminescence, 60 min; inhibition, % at 12.5 µM; 40% of 6,200 active;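 active = mean inhibition across replicates above about 50%, limit read from the data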
SENP6 conf: confirmation of human SENP6 protease inhibitors; inhibition, % at 12.5 µM; recombinant SENP6, Z-RLRGG-aminoluciferin luminescence; shares compounds with SENP7 inh; AID 488915; 58% of 6,200 active
SENP7 confirm: human SENP7 inhibition, confirmed; AID 488917; inhibition, % at 12.5 µM; recombinant SENP7, Z-RLRGG-aminoluciferin luminescence, 40 min; 69% of 6,200 active; shares compounds with SENP7 inh
Casp3 select: inhibits human caspase-3 in SENP selectivity test | shares compounds with SENP7 inh | purified caspase-3, Z-DEVD-aminoluciferin luminescence, 60 min | inhibition, % at 12.5 µM | 60% of 6,200 active | AID 488918;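 active = mean inhibition above about 50%, limit read from the data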
Target sequence (P42574 28-227 limits assumed): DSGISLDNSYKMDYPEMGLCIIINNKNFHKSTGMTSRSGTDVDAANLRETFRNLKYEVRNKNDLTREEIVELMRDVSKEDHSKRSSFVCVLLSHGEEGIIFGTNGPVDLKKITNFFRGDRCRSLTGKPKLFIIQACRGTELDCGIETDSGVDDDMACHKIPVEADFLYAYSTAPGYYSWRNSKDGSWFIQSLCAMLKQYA
Luc interf: counter-screen for SENP inhibitors: luminescence interference; shares compounds with SENP7 inh; Pre-incubated SENP8/Z-RLRGG-aminoluciferin, luciferase luminescence interference; inhibition, % at 12.5 µM; 39% of 6,200 active;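 active = mean inhibition above about 50% when retested at one dose, limit read from the data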
Of the large screens only hits and unclear results are named; the others gave an inactive call (follow-up assays come after a bar, where shown). Hits are enriched below; roughly 2.5% of the tested compounds scored in any of these assays.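 Rule for the calls, unless noted: active = mean inhibition above about 50% in the one-dose retest (limit read from the data); inactive = the rest.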

COc1cc(SC)ccc1C(=O)Nc1ncc(C)s1	SENP7 inh 93.5, SENP6 inh 95.7, SENP8 block-2 88.6 | SENP8 conf 90.0 | SENP6 conf 90.8 | SENP7 confirm 100.0 | Casp3 select 89.1 | Luc interf inactive
COc1cccc(C(=O)NC(=S)Nc2ccc(N(C)C)cc2)c1	SENP6 inh 57 | SENP8 conf inactive | SENP6 conf 57 | SENP7 confirm 78 | Casp3 select inactive | Luc interf inactive
Cc1cc(C)cc(NC(=O)Nc2ccc3ccccc3n2)c1	none
COc1cc2nc(NC(=O)c3ccccc3)sc(=O)c2cc1OC	none
CCOC(=O)CNC(=O)c1sc(NC(=O)c2ccccc2F)nc1C	SENP7 inh 88, SENP6 inh 77, SENP8 block-2 70 | SENP8 conf inactive | SENP6 conf 75 | SENP7 confirm 94 | Casp3 select 92 | Luc interf 79
CN=c1scc(-c2ccc(F)cc2)n1/N=C/c1ccc(O)c(O)c1	SENP6 inh 61.8 | SENP8 conf 74.7 | SENP6 conf 71.8 | SENP7 confirm 85.8 | Casp3 select inactive | Luc interf 60.2
CCOCCCNc1ncnc2c1nc1n2CCCC1	none
O=C(NCc1ccccc1Cl)c1cc(C(=O)C2CC2)c[nH]1	none
CCOC(=O)C1CCN(C(=O)c2cc3c(ccc4ccccc43)o2)CC1	SENP7 inh 55.7, SENP6 inh 72.9, SENP8 block-2 56.2 | SENP8 conf 69.2 | SENP6 conf 66.9 | SENP7 confirm 80.9 | Casp3 select 53.1 | Luc interf 54.6
CCOC(=O)CNC(=O)CSc1ncnc2c1cnn2-c1ccc(OC)cc1	SENP6 inh 70.1, SENP8 block-2 68.1 | SENP8 conf inactive | SENP6 conf inactive | SENP7 confirm inactive | Casp3 select 75.4 | Luc interf inactive
N#Cc1ccc(NC(=O)COC(=O)c2cccnc2Cl)cc1	none
COc1ccc(/C=N/Nc2nncc3ccccc23)cc1	SENP7 inh 97, SENP6 inh 99, SENP8 block-2 97 | SENP8 conf 97 | SENP6 conf 100 | SENP7 confirm 104 | Casp3 select 99 | Luc interf 99
O=C(/C=C/Nc1ccc(Br)cn1)c1cccc(OC(F)F)c1	SENP7 inh 62.4 | SENP8 conf inactive | SENP6 conf inactive | SENP7 confirm inactive | Casp3 select inactive | Luc interf inactive
COc1nccnc1NS(=O)(=O)c1ccc(N=Cc2c(C)[nH]n(-c3ccc(Cl)cc3)c2=O)cc1	none (no result: SENP8 block-1, SENP1 FRET inh)
CCOC(=O)C1=CCN(S(C)(=O)=O)C1c1ccc(C)cc1 (stereo unspecified)	none (no result: SENP7 inh, SENP6 inh, SENP8 block-2)
O=C(OCN1C(=O)c2ccccc2C1=O)c1cc(S(=O)(=O)N2CCOCC2)ccc1F	none
CCOc1cc(-c2noc(-c3cccnc3)n2)ccc1OC	none
CCOc1ccc(-c2nc(-c3cccnc3)no2)cc1	SENP7 inh 95, SENP6 inh 72, SENP8 block-2 85 | SENP8 conf inactive | SENP6 conf 73 | SENP7 confirm 91 | Casp3 select 74 | Luc interf inactive
N#Cc1c(/N=C/c2cc3ccccc3s2)sc2c1CCC2	none
O=c1[nH]cnc2c1ncn2[C@@H]1O[C@H](COS(=O)(=O)O)[C@@H](O)[C@H]1O	none
Cc1ccc2nc3sc(C(=O)N4CCOCC4)c(N)c3cc2c1	none
C=CCc1cccc(/C=N/NC(=O)CNc2cccc3ccccc23)c1O	SENP6 inh 71.6 | SENP8 conf inactive | SENP6 conf inactive | SENP7 confirm inactive | Casp3 select inactive | Luc interf inactive
O=C(CC1(O)C(=O)N(Cc2ccccc2)c2ccccc21)c1ccncc1 (stereo unspecified)	none
O=C(Nc1nc2ccccc2[nH]1)c1cccc(Cl)c1	SENP7 inh 68, SENP6 inh 57 | SENP8 conf inactive | SENP6 conf inactive | SENP7 confirm 86 | Casp3 select 66 | Luc interf inactive
COc1ccc(OC)c(CCNC(=O)CN2C(=O)CCSc3ccccc32)c1	none
CCCCOc1ccc(-c2nc(-c3cccnc3)no2)cc1	SENP7 inh 79, SENP6 inh 81, SENP8 block-2 64 | SENP8 conf inactive | SENP6 conf inactive | SENP7 confirm inactive | Casp3 select inactive | Luc interf inactive
Cc1cc(=O)[nH]c(SCC(=O)Nc2ccc(F)c([N+](=O)[O-])c2)n1	none
COc1ccc2nc(NC(=O)c3c(C)noc3C)sc2c1	SENP7 inh 82.6, SENP6 inh 78.5, SENP8 block-2 73.4 | SENP8 conf 82.9 | SENP6 conf 80.7 | SENP7 confirm 96.8 | Casp3 select 88.4 | Luc interf 65.4
COc1cc(SC)ccc1C(=O)Nc1ccc(Br)cn1	SENP7 inh 90.4, SENP6 inh 90.2, SENP8 block-2 82.3 | SENP8 conf 53.2 | SENP6 conf 75.7 | SENP7 confirm 80.4 | Casp3 select 77.4 | Luc interf 50.4
N=c1oc2cc(O)ccc2cc1C(=O)Nc1ccc(Br)cc1	SENP6 inh 86, SENP8 block-2 77 | SENP8 conf inactive | SENP6 conf inactive | SENP7 confirm inactive | Casp3 select inactive | Luc interf inactive
CC1=NNC(=O)C1C(c1cccc(O)c1)C(C#N)C#N (stereo unspecified)	none
Cc1cccc(NC(=S)NNC(=O)c2csc(C(C)C)c2)c1	SENP7 inh 87, SENP6 inh 77 | SENP8 conf inactive | SENP6 conf inactive | SENP7 confirm inactive | Casp3 select inactive | Luc interf inactive
CNC(=O)CC1C(=O)N(c2ccc(F)cc2)C(=S)N1NC(=O)c1ccc(Cl)cc1 (stereo unspecified)	none
C[C@H](NC(=O)N1CCn2c1nc1ccccc12)C(=O)NCc1ccccc1	none
Nc1cccc(-c2nc3ccccc3s2)c1	SENP7 inh 100, SENP6 inh 100, SENP8 block-2 93 | SENP8 conf 96 | SENP6 conf 98 | SENP7 confirm 103 | Casp3 select 96 | Luc interf 97
O=C(Nc1nc2ccccc2[nH]1)c1ccc(Cl)cc1	SENP7 inh 90, SENP6 inh 93, SENP8 block-2 87 | SENP8 conf inactive | SENP6 conf 92 | SENP7 confirm 100 | Casp3 select 93 | Luc interf inactive
Cc1ccnc(NC(=O)c2sc3ccccc3c2Cl)c1	SENP7 inh 89.3, SENP6 inh 71.0, SENP8 block-2 57.4 | SENP8 conf inactive | SENP6 conf inactive | SENP7 confirm inactive | Casp3 select 55.2 | Luc interf inactive
